In brackets after ≈: the same amount, converted by molar mass. Activity calls are given as the source filed them. The rule behind the calls is not given here.
Tests used:
Bacillus subtilis [1] = test: Antibacterial activity against Bacillus subtilis NCIB 3610 at 5 mg/ml by agar disk diffusion assay; assay type: functional; conditions: for zone of inhibition at 5000 µg/mL: Bacillus subtilis, NCIB 3610, read-out: DIZ
Bacillus subtilis [2] = test: Antibacterial activity against Bacillus subtilis NCIB 3610 at 2.5 mg/ml by agar disk diffusion assay; assay type: functional; conditions: for zone of inhibition at 2500 µg/mL: Bacillus subtilis, NCIB 3610, read-out: DIZ
U-251 = test: Cytotoxicity against human U251 cells assessed as surviving fraction after 48 hrs by SRB assay; assay type: functional, cell-based
Outline: (§1)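 Cells seeded at 10⁴ cells/well and left 24 h to attach, then exposed to […] in triplicate wells per dose. Incubation 48 h, 37 °C, 5% CO₂. Cells fixed and stained with sulforhodamine B, excess dye removed with acetic acid, bound dye taken up in Tris EDTA and read on an ELISA reader. Surviving fraction plotted against concentration.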

HCT-116 = test: Cytotoxicity against human HCT116 cells assessed as surviving fraction after 48 hrs by SRB assay; assay type: functional, cell-based; outline: as §1
Pseudomonas aeruginosa [3] = test: Antibacterial activity against Pseudomonas aeruginosa NCIB 9016 at 2.5 mg/ml by agar disk diffusion assay; assay type: functional; conditions: for zone of inhibition at 2500 µg/mL: Pseudomonas aeruginosa, NCIB 9016, read-out: DIZ
HeLa = test: Cytotoxicity against human HeLa cells assessed as surviving fraction after 48 hrs by SRB assay; assay type: functional, cell-based; outline: as §1
Pseudomonas aeruginosa [4] = test: Antibacterial activity against Pseudomonas aeruginosa NCIB 9016 at 5 mg/ml by agar disk diffusion assay; assay type: functional; conditions: for zone of inhibition at 5000 µg/mL: Pseudomonas aeruginosa, NCIB 9016, read-out: DIZ
Aspergillus niger [5] = test: Antifungal activity against Aspergillus niger Ferm-BAM C-21 at 5 mg/ml by agar disk diffusion assay; assay type: functional; conditions: read-out: DIZ
Outline: (§2)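 Fungi maintained on Czapek's Dox agar; agar well diffusion with 1 cm wells and […] of each concentration (1, 2.5, 5 mg/mL) in DMF; inhibition zone diameter measured.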

[6] = Antitumor activity against mouse EAC cells assessed as inhibition of cell viability at 50 ug/ml after 2 hrs by trypan blue exclusion assay; assay type: functional; conditions: Ehrlich
Outline: (§3)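 EAC cells aspirated from ascitic fluid of inoculated mice and diluted in saline; 0.1 mL cell suspension, 0.8 mL RPMI 1640 and 0.1 mL compound (25, 50 or 100) incubated 2 h at 37 °C; non-viable cells counted by trypan blue exclusion; % non-viable = dead/total × 100.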

Candida albicans [7] = test: Antifungal activity against Candida albicans IMRU 3669 at 5 mg/ml by agar disk diffusion assay; assay type: functional; conditions: for zone of inhibition at 5000 µg/mL: Candida albicans, IMRU 3669, read-out: DIZ; outline: as §2
[8] = Antitumor activity against mouse EAC cells assessed as inhibition of cell viability at 100 ug/ml after 2 hrs by trypan blue exclusion assay; assay type: functional; conditions: Ehrlich; outline: as §3
Candida albicans [9] = test: Antifungal activity against Candida albicans IMRU 3669 at 2.5 mg/ml by agar disk diffusion assay; assay type: functional; conditions: read-out: DIZ; outline: as §2
HepG2 = test: Cytotoxicity against human HepG2 cells assessed as surviving fraction after 48 hrs by SRB assay; assay type: functional, cell-based; outline: as §1
[10] = Antitumor activity against mouse EAC cells assessed as inhibition of cell viability at 25 ug/ml after 2 hrs by trypan blue exclusion assay; assay type: functional; conditions: Ehrlich; outline: as §3
Bacillus subtilis [11] = test: Antibacterial activity against Bacillus subtilis NCIB 3610 at 1 mg/ml by agar disk diffusion assay; assay type: functional; conditions: for zone of inhibition at 1000 µg/mL: Bacillus subtilis, NCIB 3610, read-out: DIZ
Candida albicans [12] = test: Antifungal activity against Candida albicans IMRU 3669 at 1 mg/ml by agar disk diffusion assay; assay type: functional; conditions: read-out: DIZ; outline: as §2
MCF7 = test: Cytotoxicity against human MCF7 cells assessed as surviving fraction after 48 hrs by SRB assay; assay type: functional, cell-based; outline: as §1
Coxsackievirus B4 = test: Antiviral activity against Coxsackievirus B4 infected african green monkey Vero cells at 10^-4 dilution of 5 mg/ml by plaque formation assay; assay type: functional, organism-based
Outline: (§4)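 Compound dilutions prepared from a 5 mg/mL DMSO stock, using the maximum non-toxic dilution for Vero cells over 3 days; 0.1 mL virus (10³) mixed with 0.1 mL compound for 1 h at room temperature; mixture inoculated onto washed Vero monolayers in 12-well plates and adsorbed at 37 °C; 2× MEM/agarose overlay applied; read-out % reduction in plaque count versus untreated virus control.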

Hepatovirus A = test: Antiviral activity against Hepatitis A virus infected african green monkey Vero cells at 10^-4 dilution of 5 mg/ml by plaque formation assay; assay type: functional; outline: as §4
Salmonella typhi [13] = test: Antibacterial activity against Salmonella typhi NCIMB 9331 at 5 mg/ml by agar disk diffusion assay; assay type: functional, Salmonella enterica subsp. enterica serovar Typhi; conditions: Salmonella enterica, read-out: DIZ
Escherichia coli = test: Antibacterial activity against Escherichia coli NCTC 10416 at 5 mg/ml by agar disk diffusion assay; assay type: functional; conditions: read-out: DIZ
Bacillus subtilis [14] = test: Antibacterial activity against Bacillus subtilis NCTC 1040 at 5 mg/ml by agar disk diffusion assay; assay type: functional; conditions: read-out: DIZ
Human alphaherpesvirus 1 = test: Antiviral activity against HSV1 infected african green monkey Vero cells at 10^-4 dilution of 5 mg/ml by plaque formation assay; assay type: functional; outline: as §4
Aspergillus niger [15] = test: Antifungal activity against Aspergillus niger IMI 31726 at 5 mg/ml by agar disk diffusion assay; assay type: functional; conditions: read-out: DIZ
Aspergillus niger [16] = test: Antifungal activity against Aspergillus niger Ferm-BAM C-21 at 2.5 mg/ml by agar disk diffusion assay; assay type: functional; conditions: read-out: DIZ; outline: as §2
Pseudomonas aeruginosa [17] = test: Antibacterial activity against Pseudomonas aeruginosa NCIB 9016 at 1 mg/ml by agar disk diffusion assay; assay type: functional; conditions: for zone of inhibition at 1000 µg/mL: Pseudomonas aeruginosa, NCIB 9016, read-out: DIZ
Staphylococcus aureus [18] = test: Antibacterial activity against Staphylococcus aureus NCTC 7447 at 5 mg/ml by agar disk diffusion assay; assay type: functional; conditions: read-out: DIZ
Klebsiella pneumoniae = test: Antimicrobial activity against Klebsiella pneumoniae NCIMB 9111 by macrotube dilution assay; assay type: functional
Staphylococcus aureus [19] = test: Antimicrobial activity against Staphylococcus aureus NCTC 7447 by macrotube dilution assay; assay type: functional
Candida albicans [20] = test: Antifungal activity against Candida albicans IMRU 3669 by macrotube dilution assay; assay type: functional
Outline: (§5)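 Macrotube twofold dilution per NCCLS/CLSI guidelines for fungi; 2 mg compound in 2.0 mL DMF, serially diluted across 14 tubes of Czapek's Dox medium, with a control tube; inoculum added to halve the concentration; 30 °C for 72 h; MIC is the lowest concentration without visible growth.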

Salmonella typhi [21] = test: Antimicrobial activity against Salmonella typhi NCIMB 9331 by macrotube dilution assay; assay type: functional, Salmonella enterica subsp. enterica serovar Typhi; conditions: Salmonella enterica
Aspergillus niger [22] = test: Antifungal activity against Aspergillus niger Ferm-BAM C-21 by macrotube dilution assay; assay type: functional; outline: as §5
Bacillus subtilis [23] = test: Antimicrobial activity against Bacillus subtilis NCTC 1040 by macrotube dilution assay; assay type: functional
Aspergillus niger [24] = test: Antifungal activity against Aspergillus niger Ferm-BAM C-21 at 1 mg/ml by agar disk diffusion assay; assay type: functional; conditions: read-out: DIZ; outline: as §2
[25] = Homo sapiens, HeLa, 48 h, read-out: IC50
[26] = Homo sapiens, HepG2, 48 h, read-out: IC50
[27] = Homo sapiens, MCF7, 48 h, read-out: IC50

SMILES	zone of inhibition at 5000 µg/mL (Bacillus subtilis [1]) [mm]	zone of inhibition at 2500 µg/mL (Bacillus subtilis [2]) [mm]	zone of inhibition at 2500 µg/mL (Pseudomonas aeruginosa [3]) [mm]	zone of inhibition at 5000 µg/mL (Pseudomonas aeruginosa [4]) [mm]	zone of inhibition at 5000 µg/mL (Aspergillus niger [5]) [mm]	inhibition at 50 µg/mL [6] [%]	zone of inhibition at 5000 µg/mL (Candida albicans [7]) [mm]	inhibition at 100 µg/mL [8] [%]	zone of inhibition at 2500 µg/mL (Candida albicans [9]) [mm]	inhibition at 25 µg/mL [10] [%]	zone of inhibition at 1000 µg/mL (Bacillus subtilis [11]) [mm]	zone of inhibition at 1000 µg/mL (Candida albicans [12]) [mm]	Activity (Coxsackievirus B4)	Activity (Hepatovirus A)	zone of inhibition at 5000 µg/mL (Salmonella typhi [13]) [mm]	zone of inhibition at 5000 µg/mL (Escherichia coli) [mm]	zone of inhibition at 5000 µg/mL (Bacillus subtilis [14]) [mm]	Activity (Human alphaherpesvirus 1)	zone of inhibition at 2500 µg/mL (Aspergillus niger [16]) [mm]	other results
CCOc1ccc(N2C(=O)N(c3c(CC)cc(Cc4cc(CC)c(N5C(=N)C(=S)N(c6ccc(OCC)cc6)C5=O)c(CC)c4)cc3CC)C(=N)C2=S)cc1	15	14	13	15	13	80	15	90	14	60	13	12	–	–	–	–	–	–	–	IC50 (U-251; Homo sapiens, U-251, 48 h, read-out: IC50): 1.01 mg/L (≈ 1.3 µM); IC50 (HCT-116; Homo sapiens, HCT-116, 48 h, read-out: IC50): 4.36 mg/L (≈ 5.63 µM); IC50 (HeLa; [25]): 2.42 mg/L (≈ 3.12 µM); IC50 (HepG2; [26]): 5.44 mg/L (≈ 7.02 µM); IC50 (MCF7; [27]): 2.15 mg/L (≈ 2.77 µM)
N=C1C(=S)N(c2ccc(Br)cc2)C(=O)N1c1ccc2c(c1)Cc1ccccc1-2	–	–	–	–	–	–	13	–	–	–	–	–	inactive	inactive	16	14	13	inactive	–	–
O=C1N(c2ccc(Cl)cc2)CC(=S)N1c1ccc(Cl)cc1	–	–	–	–	–	100	–	100	–	90	–	–	–	–	–	–	–	–	–	IC50 (HeLa; hela): Not Active; IC50 (HepG2; hepg2): Not Active; IC50 (MCF7; [27]): 9.36 mg/L (≈ 27.8 µM)
N=C1C(=S)N(c2ccc(Cl)c(Cl)c2)C(=O)N1c1ccc(Cl)cc1	14	13	16	18	17	–	17	–	13	–	13	–	inactive	inactive	17	19	16	inactive	15	zone of inhibition at 5000 µg/mL (Aspergillus niger [15]): 21 mm; zone of inhibition at 1000 µg/mL (Pseudomonas aeruginosa [17]): 15 mm; zone of inhibition at 5000 µg/mL (Staphylococcus aureus [18]): 16 mm; diameter of the inhibition zone (DIZ) (Candida albicans [7]): 14 mm
N=C1C(=S)N(c2ccc(I)cc2)C(=O)N1c1cc(Cl)c(Cl)cc1Cl	–	–	–	–	–	–	17	–	–	–	–	–	inactive	40%	17	16.5	17	inactive	–	zone of inhibition at 5000 µg/mL (Aspergillus niger [15]): 20 mm; zone of inhibition at 5000 µg/mL (Staphylococcus aureus [18]): 18 mm
CC1OC(=N)C(=S)N1c1ccc(Cl)c(Cl)c1 (stereo not given)	33	27	29	41	20	–	39	–	33	–	20	21	–	–	–	–	–	–	11	zone of inhibition at 1000 µg/mL (Pseudomonas aeruginosa [17]): 15 mm
Cc1ccc(-n2c(=O)n(-c3ccc(Cl)cc3)c3nc4cc(C)ccc4nc32)cc1	–	–	–	–	–	60	–	90	–	35	–	–	–	–	–	–	–	–	–	IC50 (U-251; u-251): Not Active; IC50 (HCT-116; hct-116): Not Active; IC50 (HeLa; [25]): 8.32 mg/L (≈ 20.8 µM); IC50 (HepG2; [26]): 4.43 mg/L (≈ 11.1 µM); IC50 (MCF7; mcf7): Not Active
N#CC(=S)Nc1ccc(Cl)c(Cl)c1	–	–	–	–	56	–	44	–	40	–	–	37	–	–	–	–	–	–	45	MIC (Klebsiella pneumoniae): 1.95 mg/L (≈ 8.44 µM); MIC (Staphylococcus aureus [19]): 3.9 mg/L (≈ 16.9 µM); MIC (Candida albicans [20]): 0.97 mg/L (≈ 4.2 µM); diameter of the inhibition zone (DIZ) (Pseudomonas aeruginosa [17]): 35 mm; diameter of the inhibition zone (DIZ) (Bacillus subtilis [1]): 43 mm; MIC (Salmonella typhi [21]): 0.24 mg/L (≈ 1.04 µM); diameter of the inhibition zone (DIZ) (Bacillus subtilis [2]): 41 mm; diameter of the inhibition zone (DIZ) (Pseudomonas aeruginosa [3]): 37 mm; MIC (Aspergillus niger [22]): 15.6 mg/L (≈ 67.5 µM); diameter of the inhibition zone (DIZ) (Pseudomonas aeruginosa [4]): 38 mm; MIC (Bacillus subtilis [23]): 0.97 mg/L (≈ 4.2 µM); diameter of the inhibition zone (DIZ) (Bacillus subtilis [11]): 40 mm; zone of inhibition at 1000 µg/mL (Aspergillus niger [24]): 29 mm

— ChEMBL document CHEMBL1155362, “Synthesis, characterization and derivatization of some novel types of mono- and bis-imidazolidineiminothiones and imidazolidineiminodithiones with antitumor, antiviral, antibacterial and antifungal activities--part I” (Eur J Med Chem, 2009)
